Drawing on ChEMBL document CHEMBL1123993, “2(1H)-quinolinones with cardiac stimulant activity. 1. Synthesis and biological activities of (six-membered heteroaryl)-substituted derivatives” (1988), this text covers Decrease, Relative potency and dP/dt for 33 molecules.

Where only a bound is given, the exact number is not on record here.

The first assay deals with Canis familiaris. The assay is described as follows: Decrease in QA interval in Conscious dog (n=4) 1 hr after a dose of 0.25 mg/Kg was administered per orally. In kind it is functional, Canis lupus familiaris.
Conditions: not given
The method in brief:
(§1)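 Conscious dogs (n = 4) given test substance as a solution by oral gavage. QA interval (ms from ECG R wave to arterial pressure pulse upstroke) recorded by computer every 0.16 h, from 0.5 h predose to 4 h postdose. Each time-point value is the mean of six consecutive 8-s sets. Reported as decrease from mean predose control.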
Molecule `Cc1[nH]c(=O)c(C#N)cc1-c1ccncc1` [MILRINONE] came in with a Decrease of 13.

The subject of a further assay is Canis familiaris. The assay is described as follows: Percentage increase in dP/dt maximum observed with 4-[4-[2-(1,1-dioxo-2-isothiazolidinyl)-ethyl]-[…] (50 ug/Kg) in dog. Type of assay: functional, Canis lupus familiaris.
Conditions: not given
The method in brief: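 Standard quinazoline inotrope given iv at 50 µg/kg to anesthetized dogs before each test compound. Left ventricular pressure recorded by Millar catheter via the carotid artery and differentiated to dP/dt max. Response expressed as % increase in dP/dt max; individual values taken from a typical test run.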
`Cc1ccncc1-c1ccc2nc(O)ccc2c1` registered a Relative potency of 1.3.

The molecule `Cc1ccc(-c2ccc3nc(O)ccc3c2)c(C)n1` displayed a Relative potency of 1.4.

`Cc1ncccc1-c1ccc2nc(O)ccc2c1`: the Relative potency was 1.7.

The molecule `COc1cc(-c2ccc(C)nc2C)cc2ccc(O)nc12` yielded a Relative potency of 0.4.

In the case of `Oc1ccc2cc(-c3ccccn3)ccc2n1`, the Relative potency was found to be 0.3.

For the molecule `CCc1cc(-c2ccc(C)nc2C)cc2ccc(O)nc12`, the Relative potency is 1.

On to `Cc1ccc(-c2cc(O)c3nc(O)ccc3c2)c(C)n1`, for which the Relative potency was less than 0.1.

`Oc1ccc2cc(-c3ccnnc3)ccc2n1` had a Relative potency of 1.3.

Molecule `Cc1cc(-c2cccnc2)cc2ccc(O)nc12` showed a Relative potency of 9.

`Oc1ccc2c(-c3cccnc3)cccc2n1` showed a Relative potency of 0.9.

On to `Cc1ccc(-c2cc(C(C)C)c3nc(O)ccc3c2)c(C)n1`, for which the Relative potency was found to be 0.4.

For the molecule `CSc1ccc(C(=O)c2[nH]c(=O)[nH]c2C)cc1` [ENOXIMONE], the Relative potency was found to be 0.013.

For `O=C1CCc2cc(-c3cccnc3)ccc2N1`, the Relative potency is listed as 1.1.

`Cc1cc2nc(O)ccc2cc1-c1cccnc1` came in with a Relative potency of 0.2.

`Nc1cc2cc(-c3cccnc3)ccc2nc1O` showed a Relative potency of 0.9.

With `N#Cc1cc2cc(-c3cccnc3)ccc2nc1O`, the Relative potency came to 0.9.

In turn, `Nc1ccc(-c2ccc3nc(O)ccc3c2)cn1` showed a Relative potency of 0.8.

With `Oc1ccc2ccc(-c3cccnc3)cc2n1`, the Relative potency turned out to be 0.2.

Take `CSc1cc(-c2ccc(C)nc2C)cc2ccc(O)nc12`: the Relative potency is given as 0.5.

Turning to `Cc1ccc(-c2cc(Br)c3nc(O)ccc3c2)c(C)n1`, the Relative potency came out at 0.7.

Molecule `Oc1ccc2cc(-c3cccnc3)ccc2n1` showed a Relative potency of 1.3.

`Cc1ccc(-c2ccc3nc(O)ccc3c2)cn1` showed a Relative potency of 1.3.

Turning to `Cc1cc(O)nc2ccc(-c3cccnc3)cc12`, the Relative potency worked out at 0.7.

The molecule `O=[N+]([O-])c1cc2cc(-c3cccnc3)ccc2nc1O` displayed a Relative potency of 0.6.

In turn, `Cc1ccc(-c2cc(C)c3nc(O)ccc3c2)c(C)n1` displayed a Relative potency of 4.3.

The molecule `Oc1ccc2cc(-c3ccncn3)ccc2n1` gave a Relative potency of 1.2.

`Oc1ccc2cc(-c3ncccn3)ccc2n1` displayed a Relative potency of 0.7.

On to `Oc1ccc2cc(-c3cccnn3)ccc2n1`, for which the Relative potency was 0.7.

In the case of `Cc1ccc(-c2ccc3c(c2)CCC(=O)N3)c(C)n1`, the Relative potency came to 0.8.

`Cc1[nH]c(=O)c(C#N)cc1-c1ccncc1` [MILRINONE] gave a Relative potency of 1.6.

The molecule `COc1ccc(-c2ccc3nc(O)ccc3c2)cn1` displayed a Relative potency of 0.3.

The molecule `Oc1ccc2cc(-c3cncnc3)ccc2n1` came in with a Relative potency of 1.1.

Molecule `Oc1ccc2cc(-c3ccncc3)ccc2n1` came in with a Relative potency of 0.9.

The subject of another assay is Canis familiaris. The assay is described as follows: Inotropic activity measured as % increase in dP/dt maximum in Anesthetized dog at the dose of 50 ug/Kg administered intravenously. In kind it is functional, Canis lupus familiaris.
Conditions: not given
The method in brief:
(§2)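 Anesthetized dogs. LVP recorded via Millar catheter passed into the left ventricle through the carotid artery, differentiated to dP/dt max. After 0.75 h equilibration, compound given iv in 0.9% saline 0.5 h after a standard quinazoline inotrope (50 µg/kg). Cycle repeated once control levels returned, at least 0.5 h between doses. Reported as % increase in dP/dt max; relative potency normalised by dose to the standard in the same dog.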
`Cc1ccncc1-c1ccc2nc(O)ccc2c1` had a dP/dt of 21%.

Turning to `Cc1ccc(-c2ccc3nc(O)ccc3c2)c(C)n1`, the dP/dt was found to be 37%.

`Cc1ncccc1-c1ccc2nc(O)ccc2c1` returned a dP/dt of 74%.

`COc1cc(-c2ccc(C)nc2C)cc2ccc(O)nc12` had a dP/dt of 11%.

Regarding `CCc1cc(-c2ccc(C)nc2C)cc2ccc(O)nc12`, the dP/dt is 35%.

`Cc1ccc(-c2cc(O)c3nc(O)ccc3c2)c(C)n1` gave a dP/dt of 19%.

Take `Oc1ccc2cc(-c3ccnnc3)ccc2n1`: the dP/dt is recorded as 43%.

As for `Oc1ccc2c(-c3cccnc3)cccc2n1`, the dP/dt is on record as 44%.

`Cc1ccc(-c2cc(C(C)C)c3nc(O)ccc3c2)c(C)n1`: the dP/dt amounted to 16%.

`O=C1CCc2cc(-c3cccnc3)ccc2N1` displayed a dP/dt of 41%.

`Nc1cc2cc(-c3cccnc3)ccc2nc1O` displayed a dP/dt of 63%.

For the molecule `N#Cc1cc2cc(-c3cccnc3)ccc2nc1O`, the dP/dt is 46%.

For `Nc1ccc(-c2ccc3nc(O)ccc3c2)cn1`, the dP/dt is 30%.

The molecule `Oc1ccc2ccc(-c3cccnc3)cc2n1` showed a dP/dt of 6%.

`CSc1cc(-c2ccc(C)nc2C)cc2ccc(O)nc12` gave a dP/dt of 20.

The molecule `Cc1ccc(-c2cc(Br)c3nc(O)ccc3c2)c(C)n1` yielded a dP/dt of 41%.

For `Oc1ccc2cc(-c3cccnc3)ccc2n1`, the dP/dt stood at 54%.

Regarding `Cc1ccc(-c2ccc3nc(O)ccc3c2)cn1`, the dP/dt is reported as 46%.

The molecule `Cc1cc(O)nc2ccc(-c3cccnc3)cc12` showed a dP/dt of 39%.

Molecule `O=[N+]([O-])c1cc2cc(-c3cccnc3)ccc2nc1O` yielded a dP/dt of 39%.

`Oc1ccc2cc(-c3ccncn3)ccc2n1` gave a dP/dt of 38%.

`Oc1ccc2cc(-c3ncccn3)ccc2n1` returned a dP/dt of 28%.

`Oc1ccc2cc(-c3cccnn3)ccc2n1` displayed a dP/dt of 32%.

Turning to `Cc1ccc(-c2ccc3c(c2)CCC(=O)N3)c(C)n1`, the dP/dt is 32%.

`COc1ccc(-c2ccc3nc(O)ccc3c2)cn1` registered a dP/dt of 11%.

With `Oc1ccc2cc(-c3cncnc3)ccc2n1`, the dP/dt is 44%.

Consider `Oc1ccc2cc(-c3ccncc3)ccc2n1`, for which the dP/dt turned out to be 51%.

A further assay relates to Canis familiaris. As to the kind of experiment: Decrease in QA interval in Conscious dog(n=4) 3h after a dose of 2 mg/Kg was administered per orally. In kind it is functional, Canis lupus familiaris.
Conditions: not given
The method in brief: as §1
The molecule `Oc1ccc2cc(-c3ccccn3)ccc2n1` returned a Decrease of 1.

A further assay has as its system Canis familiaris. As to the kind of experiment: Decrease in QA interval in Conscious dog (n=4) 3h after a dose of 1 ug/Kg was administered per orally. In kind it is functional, Canis lupus familiaris. Particulars: in the assay text read “1 mg/Kg” for “1 ug/Kg”. The essentials: as §1
`O=C1CCc2cc(-c3cccnc3)ccc2N1`: the Decrease is given as 7.

In the next assay the test system is Canis familiaris. As to the kind of experiment: Inotropic activity measured as % increase in dP/dt maximum in Anesthetized dog at the dose of 25 ug/Kg administered intravenously. Type of assay: functional, Canis lupus familiaris.
Conditions: not given
The essentials: as §2
Consider `Cc1[nH]c(=O)c(C#N)cc1-c1ccncc1` [MILRINONE], for which the dP/dt came to 46%.

For a further assay, the system named is Canis familiaris. As to the kind of experiment: Decrease in QA interval in Conscious dog (n=4) 1 hr after a dose of 0.5 mg / Kg was administered per orally. In kind it is functional, Canis lupus familiaris.
Conditions: not given
The method in brief:
as §1
With `Cc1cc(-c2cccnc2)cc2ccc(O)nc12`, the Decrease is given as 16.

For another assay, the system named is Canis familiaris. The assay is described as follows: Decrease in QA interval in Conscious dog (n=4) 1 hr after a dose of 1 mg / Kg was administered per orally. Details: unit not given beside the values.
Conditions: not given
Type of assay: functional, Canis lupus familiaris. The method in brief:
as §1
On to `Cc1ccc(-c2ccc3nc(O)ccc3c2)c(C)n1`, for which the Decrease is 6.

In turn, `Oc1ccc2c(-c3cccnc3)cccc2n1` showed a Decrease of 9.

`Oc1ccc2cc(-c3cccnc3)ccc2n1` gave a Decrease of 14.

`Cc1ccc(-c2cc(C)c3nc(O)ccc3c2)c(C)n1` showed a Decrease of 21.

Take `Oc1ccc2cc(-c3ccncn3)ccc2n1`: the Decrease worked out at 6.

`Oc1ccc2cc(-c3ncccn3)ccc2n1` displayed a Decrease of 4.

On to `Oc1ccc2cc(-c3cccnn3)ccc2n1`, for which the Decrease is 8.

The molecule `Oc1ccc2cc(-c3cncnc3)ccc2n1` displayed a Decrease of 3.

Consider `Oc1ccc2cc(-c3ccncc3)ccc2n1`, for which the Decrease is given as 13.

The next assay deals with Canis familiaris. As to the kind of experiment: Decrease in QA interval in Conscious dog(n=4) 3h after a dose of 1 mg/Kg was administered per orally.
Conditions: not given
In kind it is functional, Canis lupus familiaris. The essentials: as §1
Molecule `Oc1ccc2cc(-c3cccnc3)ccc2n1` had a Decrease of 7.

Molecule `Oc1ccc2cc(-c3ccncc3)ccc2n1` had a Decrease of 8.

The next assay has as its system Canis familiaris. The assay is described as follows: Decrease in QA interval in Conscious dog (n=4) 3h after a dose of 0.25 mg/Kg was administered per orally. In kind it is functional, Canis lupus familiaris.
Conditions: not given
The method in brief: as §1
In turn, `Cc1[nH]c(=O)c(C#N)cc1-c1ccncc1` [MILRINONE] showed a Decrease of 7.

A further assay concerns Canis familiaris. As to the kind of experiment: Decrease in QA interval in Conscious dog (n=4) 1 hr after a dose of 2 mg/Kg was administered per orally. Type of assay: functional, Canis lupus familiaris.
Conditions: not given
The essentials: as §1
As for `Oc1ccc2cc(-c3ccccn3)ccc2n1`, the Decrease was found to be 2.

The next assay relates to Canis familiaris. As to the kind of experiment: Inotropic activity measured as % increase in dP/dt maximum in Anesthetized dog at the dose of 12.5 ug/Kg administered intravenously. Type of assay: functional, Canis lupus familiaris.
Conditions: not given
The essentials:
as §2
`Cc1cc(-c2cccnc2)cc2ccc(O)nc12` gave a dP/dt of 112%.

For the molecule `Cc1ccc(-c2cc(C)c3nc(O)ccc3c2)c(C)n1`, the dP/dt was determined as 43%.

The subject of the next assay is Canis familiaris. As to the kind of experiment: Decrease in QA interval in Conscious dog(n=4) 3h after a dose of 1 ug/kg was administered per orally. Type of assay: functional, Canis lupus familiaris. The settings on record: in the assay text read “1 mg/kg” for “1 ug/kg”. The essentials: as §1
For the molecule `Cc1ccc(-c2ccc3nc(O)ccc3c2)c(C)n1`, the Decrease was determined as 5.

Turning to `Cc1cc(-c2cccnc2)cc2ccc(O)nc12`, the Decrease is 20.

The molecule `Oc1ccc2c(-c3cccnc3)cccc2n1` came in with a Decrease of 4.

`Oc1ccc2cc(-c3ccncn3)ccc2n1` yielded a Decrease of 2.

`Oc1ccc2cc(-c3ncccn3)ccc2n1` returned a Decrease of 4.

Molecule `Oc1ccc2cc(-c3cccnn3)ccc2n1` registered a Decrease of 5.

Another assay deals with Canis familiaris. As to the kind of experiment: Decrease in QA interval in Conscious dog(n=4) 3h after a dose of 1 mg/kg was administered per orally.
Conditions: not given
`Cc1ccc(-c2cc(C)c3nc(O)ccc3c2)c(C)n1` yielded a Decrease of 19.

Regarding `Oc1ccc2cc(-c3cncnc3)ccc2n1`, the Decrease was 1.

The subject of a further assay is Canis familiaris. The assay is described as follows: Decrease in QA interval in Conscious dog (n=4) 1 hr after a dose of 1 mg/Kg was administered per orally.
Conditions: not given
`O=C1CCc2cc(-c3cccnc3)ccc2N1` yielded a Decrease of 10.

For another assay, the system named is Canis familiaris. As to the kind of experiment: Inotropic activity measured as % increase in dP/dt maximum in Anesthetized dog at the dose of 250 ug/Kg administered intravenously. In kind it is functional, Canis lupus familiaris.
Conditions: not given
The method in brief: as §2
Regarding `Oc1ccc2cc(-c3ccccn3)ccc2n1`, the dP/dt came to 62%.

`CSc1ccc(C(=O)c2[nH]c(=O)[nH]c2C)cc1` [ENOXIMONE] registered a dP/dt of 32%.

Turning to `Cc1cc2nc(O)ccc2cc1-c1cccnc1`, the dP/dt is 51%.
